We go through 5 compounds from article PMC6088348 (ACS Medicinal Chemistry Letters, 2018).

Series [1] concerns tryptase activity in HMC1 cell lysates. Nature of the series: Inhibition of cellular tryptase activity assessed in HMC1 cell lysates. It is filed as cell-based, human. The note with it: read-out: IC50 in HMC1 cellular lysates; lysates of inhibitor-treated HMC1 cells. A digest of the protocol:
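Tryptase activity measured in lysates of cultured HMC1 human mast cells. IC50 with SEM from nonlinear regression, Hill slope unconstrained.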

The nature of series [2]: Stability of the linker moiety in aqueous buffers and plasma. The note with it: relative to the initial α-hydroxyacetonyl ether. Type of series: physicochemical.

The IC50 is the midpoint of a concentration-inhibition curve. Regarding `NCc1cccc(C2CCN(C(=O)c3cccc(NC(=O)C(=O)C4(O)CCC4)c3)CC2)c1` [Compound 2a], the IC50 in series [1] is 314 nM. For the same compound, the “stability under aqueous conditions” value in series [2] is reported as “improved stability”.
For `NCc1cccc(C2CCN(C(=O)c3cccc(OCC(O)C4(O)CCC4)c3)CC2)c1` (stereo not shown) [Compound 1b], in series [1], the half-maximal inhibitory concentration (IC50) came out at 8400 nM.
As for `CC(C)(O)C(O)C(=O)Nc1cccc(C(=O)N2CCC(c3cccc(CN)c3)CC2)c1` (stereo not shown) [Compound 3b], the IC50 in series [1] was determined as 13300 nM.
Take `NCc1cccc(C2CCN(C(=O)c3cccc(OCC(=O)C4(O)CCC4)c3)CC2)c1` [Compound 1a]: the IC50 in series [1] worked out at 454 nM. The “stability under aqueous conditions” value in series [2] was “improved stability”.
Turning to `CC(C)(O)C(=O)C(=O)Nc1cccc(C(=O)N2CCC(c3cccc(CN)c3)CC2)c1` [Compound 3a], the IC50 in series [1] came out at 113 nM.
